Measurements published in ChEMBL document CHEMBL1146368, “Development of selective inhibitors for anti-apoptotic Bcl-2 proteins from BHI-1” (Bioorg Med Chem, 2007).

Legend:
[1] = target: Apoptosis regulator Bcl-2 (Homo sapiens, UniProt P10415); assay: Displacement of Flu-Bak peptide from recombinant antiapoptotic Bcl2 protein by fluorescence polarization assay
In short: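 Recombinant Ni-NTA-purified proteins from E. coli ER2566 (Bcl-2 lacking transmembrane domain). This is added to compound from 3-fold DMSO stocks (0.014–10 mM), incubated 1 h at 23 °C, and polarization read. Peptide-only background is subtracted. Ki is from the Wang equation; triplicates, run twice.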

[2] = Displacement of Flu-Bak peptide from recombinant antiapoptotic Bcl-XL protein by fluorescence polarization assay; design: species or system Homo sapiens
In short: (§1)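 Recombinant Ni-NTA-purified proteins from E. coli ER2566 (Bcl-2 lacking transmembrane domain). Oregon Green-labelled Bak BH3 peptide (50 nM in premix) is preincubated 1 h at 23 °C with protein for 60% complex (Bcl-2 1000 nM, Bcl-XL 880 nM, Bcl-w 1200 nM) in PBS pH 7.0 with 1 mM DTT. This is added to compound from 3-fold DMSO stocks (0.014–10 mM), incubated 1 h at 23 °C, and polarization read. Peptide-only background is subtracted. Ki is from the Wang equation; triplicates, run twice.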

Bcl-2-like protein 2 = target: T1, Bcl-2-like protein 2 (Homo sapiens, UniProt Q92843); assay: Displacement of Flu-Bak peptide from recombinant antiapoptotic Bcl-w protein by fluorescence polarization assay; in short: as §1
T1 sequence (Q92843 whole entry): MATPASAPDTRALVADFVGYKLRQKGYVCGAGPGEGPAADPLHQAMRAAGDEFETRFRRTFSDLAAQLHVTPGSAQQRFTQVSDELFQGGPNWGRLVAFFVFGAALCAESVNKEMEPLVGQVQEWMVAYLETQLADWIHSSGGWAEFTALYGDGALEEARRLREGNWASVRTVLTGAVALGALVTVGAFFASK

Homo sapiens [3] = species: Homo sapiens; assay: Selectivity for recombinant Bcl2 protein over recombinant Bcl-w protein
Homo sapiens [4] = species: Homo sapiens; assay: Selectivity for recombinant Bcl2 protein over recombinant Bcl-XL protein
Homo sapiens [5] = species: Homo sapiens; assay: Selectivity for recombinant Bcl-w protein over recombinant Bcl-XL protein
Homo sapiens [6] = species: Homo sapiens; assay: Selectivity for recombinant Bcl-XL protein over recombinant Bcl-2 protein

Chain of Apoptosis regulator Bcl-2 (P10415 whole entry, the tested form may be a part): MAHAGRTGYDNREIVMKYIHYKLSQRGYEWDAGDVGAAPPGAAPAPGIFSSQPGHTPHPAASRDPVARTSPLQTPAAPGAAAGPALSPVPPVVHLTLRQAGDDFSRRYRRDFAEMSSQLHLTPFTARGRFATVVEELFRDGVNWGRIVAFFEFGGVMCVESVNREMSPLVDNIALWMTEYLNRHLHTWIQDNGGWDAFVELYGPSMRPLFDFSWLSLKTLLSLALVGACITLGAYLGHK

Row | Compound | Ki [1] [µM] | Ki [2] [µM] | Ki (Bcl-2-like protein 2) [µM] | Ratio Ki (Homo sapiens [3]) | Ratio Ki (Homo sapiens [4]) | Ratio Ki (Homo sapiens [5]) | Ratio Ki (Homo sapiens [6])
1 | O=C(O)CC[C@@H](C(=O)O)N1C(=O)/C(=C/c2ccc(Br)cc2)SC1=S | 320 | 848 | 610 | 1.91 |  |  | 
2 | COc1ccc2c(c[n+](C)c3c4cc5c(cc4ccc23)OCO5)c1OC [CHELERYTHRINE CHLORIDE] | 171 | 96 | 106 |  |  |  | 
3 | C[C@@H](C(=O)O)N1C(=O)/C(=C/c2ccc(Br)cc2)SC1=S | 115 | 374 | 243 | 2.11 |  |  | 
4 | Cc1cc2c(C(C)C)c(O)c(O)c(C=O)c2c(O)c1-c1c(C)cc2c(C(C)C)c(O)c(O)c(C=O)c2c1O [GOSSYPOL] |  | 24.7 | 17.7 |  |  |  | 
5 | CCC/C(=C1/SC(=S)N([C@@H](CC(C)C)C(=O)O)C1=O)c1ccccc1 | 13.5 | 41.3 | 24.1 | 1.79 |  |  | 
6 | C=CCOC(=O)[C@H](C)N1C(=O)/C(=C/c2ccc(Br)cc2)SC1=S | 192 | 268 | > 1000 |  | 1.4 |  | 
7 | CSCC[C@@H](C(=O)O)N1C(=O)/C(=C/c2ccc(Br)cc2)SC1=S | 69.6 | 134 | 88 | 1.26 |  |  | 
8 | CCC/C(=C1/SC(=S)N([C@@H](Cc2ccccc2)C(=O)O)C1=O)c1ccccc1 | 12 | 27.9 | 41.1 |  | 2.33 |  | 
9 | C=CCOC(=O)[C@H](Cc1ccccc1)N1C(=O)/C(=C/c2ccc(Br)cc2)SC1=S | > 1000 | 244 | 56.8 |  |  | 4.29 | 
10 | CCCC[C@H]1C(=O)O[C@H](C)[C@H](NC(=O)c2cccc(NC=O)c2O)C(=O)O[C@@H](C)[C@@H]1OC(=O)CC(C)C [ANTIMYCIN A3] | 124 |  | 127 |  |  |  | 
11 | C/C(=C1/SC(=S)N([C@@H](CC(C)C)C(=O)O)C1=O)c1ccccc1 | 21.2 | 128 | 58.3 | 2.74 |  |  | 
12 | C=CCOC(=O)[C@H](Cc1ccccc1)N1C(=O)C(=C(c2ccccc2)c2ccccc2)SC1=S | 260 | 176 | 116 |  |  | 1.52 | 
13 | CC(C)C[C@@H](C(=O)O)N1C(=O)/C(=C/c2ccc(Br)cc2)SC1=S | 7.43 | 2.99 | 31.2 |  |  |  | 2.48
14 | C[C@@H](C(=O)N1CCOCC1)N1C(=O)/C(=C/c2ccc(Br)cc2)SC1=S | 70 | 228 | 146 | 2.01 |  |  | 
15 | CC(C)C[C@@H](C(=O)O)N1C(=O)C(=C(c2ccccc2)c2ccccc2)SC1=S | 57.8 | 68.8 | 61.9 | 1.07 |  |  | 
16 | O=C(O)[C@H](Cc1ccccc1)N1C(=O)/C(=C/c2ccc(Br)cc2)SC1=S | 14.2 | 5.35 | 21.5 |  |  |  | 2.65
17 | CC(C)C(C(=O)O)N1C(=O)/C(=C\c2ccc(Br)cc2)SC1=S (stereo unspecified) | 43.4 | 133 | 124 | 2.85 |  |  | 
18 | CC(C)C[C@@H](C(=O)O)N1C(=O)/C(=C(\c2ccccc2)c2ccc(-c3ccccc3)cc2)SC1=S | 1.95 | 8.7 | 6.98 | 3.58 |  |  | 
19 | O=C(O)[C@H](Cc1c[nH]c2ccccc12)N1C(=O)/C(=C/c2ccc(Br)cc2)SC1=S | 2.85 | 32.8 | 54.2 |  | 11.5 |  | 
